IC50 and Activity data for 20 molecules are collected here from ChEMBL document CHEMBL4339251, “Prenylated Bibenzyls from the Chinese Liverwort Radula constricta and Their Mitochondria-Derived Paraptotic Cytotoxic Activities” (J Nat Prod, 2019).

As a reminder, the IC50 is the concentration that gives 50% inhibition.

Where a name gives a salt, the structure may show the parent alone. Active and inactive are the calls of the source. The calls are words filed in the database; no cut-off is given here.

Common to all, as to type: functional, cell-based
Experiment [1] has as its system KB. The experiment can be described thus: Cytotoxicity in human KB cells assessed as reduction in cell viability incubated for 48 hrs by MTT assay. The procedure, abridged: (§1)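 MTT viability. U251 and NCI-H1299 were grown in DMEM, the other lines in RPMI 1640, each with 10% FBS, penicillin and streptomycin, at 37 °C in 5% CO2. Cells were seeded in 96-well plates overnight and exposed to a range of concentrations. MTT (5 mg/mL) was added for 4 h, formazan was dissolved in DMSO and absorbance read at 570 nm. Three independent experiments.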
Background: Formazan colour is commonly taken as a measure of viable cells.

The subject of experiment [2] is U-251. The experiment can be described thus: Cytotoxicity in human U251 cells assessed as reduction in cell viability incubated for 48 hrs by MTT assay. Conditions: U-251, 48 h. The procedure, abridged:
as §1

The test system of experiment [3] is SW-620. Kind of experiment: Cytotoxicity in human SW620 cells assessed as reduction in cell viability incubated for 48 hrs by MTT assay. The note with it: SW-620, 48 h. The essentials: as §1
Experiment [4] deals with HT-29. The experiment can be described thus: Cytotoxicity in human HT-29 cells assessed as reduction in cell viability incubated for 48 hrs by MTT assay. Conditions: HT-29, 48 h. The procedure, abridged: as §1
Experiment [5] has as its system NCI-H1299. Kind of experiment: Cytotoxicity in human NCI-H1299 cells assessed as reduction in cell viability incubated for 48 hrs by MTT assay. Conditions: NCI-H1299, 48 h. The procedure, abridged: as §1
For experiment [6], the system named is HepG2. Kind of experiment: Cytotoxicity in human HepG2 cells assessed as reduction in cell viability incubated for 48 hrs by MTT assay. The note with it: HepG2, 48 h. The essentials:
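MTT viability. Cells were seeded in 96-well plates overnight and exposed to a range of concentrations. MTT (5 mg/mL) was added for 4 h, formazan was dissolved in DMSO and absorbance read at 570 nm. Three independent experiments.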

In experiment [7] the test system is SMMC-7721. The experiment can be described thus: Cytotoxicity in human SMMC7721 cells assessed as reduction in cell viability incubated for 48 hrs by MTT assay. Conditions: SMMC-7721, 48 h. The essentials: as §1
The test system of experiment [8] is A549. Kind of experiment: Cytotoxicity in human A549 cells assessed as reduction in cell viability incubated for 48 hrs by MTT assay. Conditions: A549, 48 h. The procedure, abridged:
as §1

Experiment [9] relates to MCF7. The experiment can be described thus: Cytotoxicity in human MCF7 cells assessed as reduction in cell viability incubated for 48 hrs by MTT assay. Conditions: MCF7, 48 h. The procedure, abridged:
as §1

The subject of experiment [10] is A549. The experiment can be described thus: Induction of cytoplasmic vacuolization in human A549 cells.

With `COC(=O)c1c(CCc2ccccc2)cc2c(c1O)CC(C(C)(C)O)O2` (racemic), the half-maximal inhibitory concentration (IC50) in [1], in experiment [2], in experiment [3], in [4], in experiment [5] and in [6] was more than 40 µM throughout. Further, the IC50 in [7], in experiment [8] and in experiment [9] was more than 40 µM each time.
As to `COc1cccc2c1C(=O)c1c(O)c3c(c(O)c1C2=O)C[C@@](O)(C(=O)CO)C[C@@H]3O[C@H]1C[C@H](N)[C@H](O)[C@H](C)O1` [DOXORUBICIN HYDROCHLORIDE], the IC50 in experiment [1] amounted to 3.2 µM; in experiment [2] it was 2.9 µM; in experiment [3], 1.2 µM; in experiment [4] it was 3.8 µM; in [5], 0.8 µM; in [7], 0.8 µM.
On to `CC(C)=CCC[C@@]1(C)C=Cc2c(CCc3ccccc3)cc(O)cc2O1`, for which the IC50 in experiment [1] is 28.1 µM; in [2] it was 8.9 µM; in [3], 18.5 µM; in [4], more than 40 µM; in experiment [5] it was more than 40 µM; in experiment [6] it was 35 µM. Besides, the results for the IC50 in experiment [7], in [8] and in [9] were 24.8 µM, more than 40 µM and more than 40 µM, respectively.
Take `CC1=CCc2c(O)cc(CCc3ccccc3O)cc2OC1`: the IC50 in experiment [1] was more than 40 µM; in [2], 38.6 µM; in [3], more than 40 µM; in experiment [4], 24.3 µM; in [5], more than 40 µM; in [6], 28.2 µM. For the same molecule, the IC50 in experiment [7] was 40 µM; in [8], 28.9 µM; in experiment [9], more than 40 µM. Moreover, the outcome in experiment [10] was Active.
Take `C=C(CCC=C(C)C)[C@H](O)Cc1c(O)cc(O)cc1CCc1ccccc1`: the IC50 in [1] was 16.8 µM; in [2] it was 9.1 µM; in [3] it was 15.2 µM; in [4], 19.8 µM; in [5], more than 40 µM; in [6], 20.4 µM. The IC50 in experiment [7] turned out to be 15.8 µM; in [8], 26 µM; in [9], 18.7 µM.
`CC1=CCc2c(O)cc(CCc3ccccc3)cc2OC1`: the IC50 in [1], in [2], in [3], in [4], in [5] and in [6] was more than 40 µM in each case. Besides, the IC50 in experiment [7], in experiment [8] and in experiment [9] was more than 40 µM throughout.
For the molecule `C=C(C)C(O)Cc1c(O)cc(CCc2ccccc2)c(C(=O)OC)c1O` (racemic), the IC50 in [1] is more than 40 µM; in [2], 8.7 µM; in experiment [3], 22.2 µM; in [4], 29.6 µM; in experiment [5], more than 40 µM; in experiment [6], 34.9 µM. The results for the IC50 in experiment [7], in experiment [8] and in experiment [9] were 9 µM, 36.6 µM and 37.9 µM, respectively.
As to `CC(C)=CCC/C(C)=C/Cc1c(O)cc(O)cc1CCc1ccccc1`, the IC50 in experiment [1] is 25.7 µM; in experiment [2] it was 9.3 µM; in [3] it was 25.6 µM; in experiment [4], more than 40 µM; in [5], more than 40 µM; in experiment [6], 36 µM. Besides, the figures for the IC50 in [7], in [8] and in experiment [9] were 24.5 µM, more than 40 µM and more than 40 µM, respectively.
Turning to `CC(C)=CCCC(C)(O)CCc1c(O)cc(O)cc1CCc1ccccc1` (racemic), the IC50 was 29.6 µM in [1]; 36.7 µM in experiment [2]; more than 40 µM in experiment [3]; more than 40 µM in [4]; more than 40 µM in experiment [5]; more than 40 µM in experiment [6]. Also, the IC50 in experiment [7] was 38.7 µM; in [8], more than 40 µM; in experiment [9] it was more than 40 µM.
`C=C(C)[C@H]1CC[C@@]2(C)Oc3cc(O)cc(CCc4ccccc4)c3[C@@H]1[C@H]2O`: the IC50 in [1] is 38 µM; in experiment [2] it was 14.6 µM; in experiment [3] it was 21.3 µM; in experiment [4], 35.3 µM; in experiment [5], more than 40 µM; in experiment [6], 31.6 µM. The IC50 in experiment [7] came to 28.4 µM; in experiment [8], 28 µM; in experiment [9], 37 µM.
On to `COC(=O)c1c(CCc2ccccc2)cc(O)c2c1OC(C)(C)C(O)C2` (racemic), for which the IC50 in experiment [1], in [2], in experiment [3], in [4], in experiment [5] and in experiment [6] was more than 40 µM in each case. The IC50 in [7], in experiment [8] and in experiment [9] was more than 40 µM each time.
Regarding `O=C1C=Cc2c(O)cc(CCc3ccccc3O)cc2OC1`, the IC50 in experiment [1] was more than 40 µM; in experiment [2] it was 21.7 µM; in [3], 13.8 µM; in experiment [4], more than 40 µM; in experiment [5], more than 40 µM; in experiment [6], more than 40 µM. Also, the IC50 in experiment [7] is 14.7 µM; in [8], more than 40 µM; in experiment [9] it was 33.2 µM.
Consider `CC1=CC(=O)c2c(O)cc(CCc3ccccc3O)cc2OC1`, for which the IC50 in experiment [1], in [2], in experiment [3], in experiment [4], in [5] and in [6] was more than 40 µM in each case. For the same molecule, the IC50 in [7], in experiment [8] and in experiment [9] was more than 40 µM in each case.
Consider `CC1(C)CCc2c(CCc3ccccc3)cc(O)cc2O1`, for which the concentration for half-maximal inhibition (IC50) in experiment [1], in experiment [2], in [3], in experiment [4], in experiment [5] and in [6] was more than 40 µM throughout. Further, the half-maximal inhibitory concentration (IC50) in experiment [7], in experiment [8] and in experiment [9] was more than 40 µM throughout. For the same molecule, in [10], the outcome was Active.
For the molecule `CC(C)(O)[C@H]1CC[C@@]2(C)Oc3cc(O)cc(CCc4ccccc4)c3[C@@H]1[C@H]2O`, the concentration for half-maximal inhibition (IC50) in experiment [1], in [2], in experiment [3], in [4], in [5] and in [6] was more than 40 µM each time. Further, the half-inhibitory concentration (IC50) in experiment [7], in experiment [8] and in experiment [9] was more than 40 µM each time.
In the case of `COc1cc(CCc2ccccc2)c2c(c1)OC(C)(C)CC2`, the IC50 in experiment [1] was more than 40 µM; in [2] it was 26.1 µM; in [3], more than 40 µM; in [4], more than 40 µM; in [5] it was more than 40 µM; in experiment [6], more than 40 µM. Moreover, the IC50 in experiment [7], in [8] and in experiment [9] was more than 40 µM in each case.
Take `COC(=O)c1c(CCc2ccccc2)cc2c(c1O)CC(O)C(C)(C)O2` (racemic): the IC50 in experiment [1], in experiment [2], in [3], in experiment [4], in experiment [5] and in experiment [6] was more than 40 µM throughout. Also, the IC50 in experiment [7], in experiment [8] and in experiment [9] was more than 40 µM each time.
As to `CC(C)=CCCC1(C)Oc2cc(O)cc(CCc3ccccc3)c2CC1O` (racemic), the IC50 in [1], in experiment [2], in experiment [3], in [4], in experiment [5] and in [6] was more than 40 µM each time. Besides, the IC50 in [7], in experiment [8] and in experiment [9] was more than 40 µM in each case.
On to `C=C(C)[C@@H](O)CC/C(C)=C/Cc1c(O)cc(O)cc1CCc1ccccc1`, for which the IC50 in [1] is 17.2 µM; in [2] it was more than 40 µM; in experiment [3] it was 19.7 µM; in experiment [4], 29 µM; in [5], more than 40 µM; in experiment [6], 22.2 µM. Besides, the IC50 is 29.5 µM in [7], 25.5 µM in [8] and 28.9 µM in experiment [9]. The result in [10] was Active.
With `CC1(C)[C@@H]2c3c(CCc4ccccc4)cc(O)cc3O[C@]3(C)CC[C@H]1[C@H]23`, the IC50 in experiment [1] was 16 µM; in [2], 25.6 µM; in experiment [3] it was 10.4 µM; in [4] it was more than 10 µM; in [5], 7.5 µM; in [6], 13.1 µM. Besides, the IC50 in [7] was 13.5 µM; in experiment [8], 9.8 µM; in [9] it was 20 µM. For the same molecule, the outcome in [10] was Active.
